Columns and labels:
[1] = Cytotoxicity against MDCK cells assessed as decrease in cell viability after 48 hrs by MTT assay; format: cell-based, Canis lupus familiaris; details: dog
Method in brief: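 MDCK cells at 5x10³/well exposed to 2-fold serial dilutions from 250 µM for 48 h. MTT (5 mg/mL) for 4 h at 37 °C, solubilisation 3 h, A620. DMSO wells = 100% viable; CC50 = concentration giving 50% viability loss. Mean ± SD, ≥3 independent experiments in duplicate.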

Influenza A virus = assay: Antiviral activity against Influenza A virus PR/8/34 infected in MDCK cells assessed as inhibition of plaque formation treated for 1 hr measured after 2 days by toluidine blue staining-based assay; format: functional, organism-based; details: A/Puerto Rico/8/1934(H1N1)
Method in brief: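 MDCK confluent monolayers infected with PR8 (H1N1) at 40 PFU/well in DMEM with 1 µg/ml TPCK-trypsin, 0.14% BSA and compound, 1 h at 37 °C. Overlay of the same medium plus 1.2% Avicel and compound. After 2 days, fixed in 4% formaldehyde, stained with 0.1% toluidine blue and plaques counted. EC50 = 50% plaque inhibition. Ribavirin and oseltamivir as references. Mean ± SD, ≥3 independent experiments in duplicate.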

[2] = target: PA/PB1 (Influenza A virus (A/Puerto Rico/8/1934(H1N1)), UniProt P03431+P03433); assay: Inhibition of Influenza A virus PR/8/34 6His-tagged PA (239 to 716 residues) interaction with GST-tagged PB1 (1 to 25 residues) expressed in Escherichia coli compound treated in PBS buffer measured after overnight incubation by ELISA
Method in brief: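 Plates coated with 400 ng E. coli-expressed 6His-PA(239–716) for 3 h at 37 °C, then blocked with 2% BSA/PBS for 1 h. Then 200 ng GST-PB1(1–25) (GST as control) with compound or DMSO in PBS, overnight at room temperature. Detection with HRP anti-GST mAb and TMB, OD 450 nm. DMSO = 100% interaction; PB1(1–15)-Tat as reference. Mean ± SD, ≥3 experiments in duplicate.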

[3] = Inhibition of Influenza A virus RdRp transfected in HEK293T cells at 24 hrs by dual luciferase reporter gene-based minireplicon assay; format: cell-based; details: HEK-293T
Method in brief: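 HEK 293T seeded at 2x10⁵/well; 24 h later calcium-phosphate transfected with PB1, PB2, PA and NP plasmids (100 ng/well each), pPolI-Flu-ffLuc (50 ng/well) and pRL-SV40 normaliser (50 ng/well) with compound or DMSO. Medium with compound replaced at 4 h; firefly/Renilla luciferase read at 24 h. Ribavirin reference. Mean ± SD, ≥2 experiments in duplicate.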

[4] = target: PA/PB1 (Influenza A virus (A/Puerto Rico/8/1934(H1N1)), UniProt P03431+P03433); assay: Inhibition of Influenza A virus PR/8/34 6His-tagged PA (239 to 716 residues) interaction with GST-tagged PB1 (1 to 25 residues) expressed in Escherichia coli compound treated in DMEM serum-free medium measured after overnight incubation by ELISA
Method in brief: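 Same coated 6His-PA(239–716)/GST-PB1(1–25) ELISA (400 ng PA, 200 ng PB1 peptide; overnight room temperature; HRP anti-GST/TMB, OD 450), but GST-PB1 and compounds or DMSO are dissolved in serum-free DMEM instead of PBS. DMSO = 100% interaction; PB1(1–15)-Tat as positive control. IC50 from mean ± SD, ≥2 experiments in duplicate.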

[5] = Cytotoxicity against HEK293T cells assessed as decrease in cell viability after 24 hrs by MTT assay; format: cell-based, HEK-293T; details: human
Method in brief: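 HEK 293T cells at 2x10⁴/well exposed to 2-fold serial dilutions from 250 µM for 24 h. MTT (5 mg/mL) for 4 h at 37 °C, solubilisation 3 h, absorbance at 620 nm. DMSO wells set as 100% viability; CC50 = 50% viability decrease. Mean ± SD, ≥3 independent experiments in duplicate.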

[6] = Selectivity index, ratio of CC50 for MDCK cells to EC50 for Influenza A virus PR/8/34 infected in MDCK cells; format: toxicity, cell-based; details: dog, read-out: Ratio CC50/EC50
[7] = Ratio of IC50 for Influenza A virus PR/8/34 6His-tagged PA (239 to 716 residues) interaction with GST-tagged PB1 (1 to 25 residues) to EC50 for Influenza A virus PR/8/34 infected in MDCK cells

Structure (SMILES) | CC50 at 48 h [1] [µM] | EC50 (Influenza A virus) [µM] | IC50 [2] [µM] | EC50 [3] [µM] | IC50 [4] [µM] | CC50 at 24 h [5] [µM] | selectivity ratio [6] | Ratio IC50/EC50 [7]
Cc1cccc(NC(=O)CNc2nc(-c3ccccc3)cc(-c3ccccc3)c2C#N)c1 | > 250 | 28.6 | > 200 | 46.3 | > 200 | > 250 | > 8.7 | 
NC(=O)c1ncn([C@@H]2O[C@H](CO)[C@@H](O)[C@H]2O)n1 [RIBAVIRIN] | > 250 | 12.8 |  | 23.8 |  | > 250 | > 19.5 | 
Cc1cccc(NC(=O)CCc2nc(-c3ccccc3)cc(-c3ccccc3)c2C#N)c1 | > 250 | > 100 | > 200 |  |  | 140 |  | 
Cc1cccc(NC(=O)CCSc2nc(-c3ccccc3)cc(-c3ccccc3)c2C#N)c1 | 13.9 | > 10 | 122 |  |  | 150 |  | 
CSCC[C@H](N)C(=O)N[C@@H](CC(=O)O)C(=O)N[C@H](C(=O)N[C@@H](CC(N)=O)C(=O)N1CCC[C@H]1C(=O)N[C@H](C(=O)N[C@@H](CC(C)C)C(=O)N[C@@H](CC(C)C)C(=O)N[C@@H](Cc1ccccc1)C(=O)N[C@@H](CC(C)C)C(=O)N[C@@H](CCCCN)C(=O)N[C@H](C(=O)N1CCC[C@H]1C(=O)N[C@@H](C)C(=O)N[C@@H](CCC(N)=O)C(=O)O)C(C)C)[C@@H](C)O)C(C)C | > 250 | 49.7 | 35.9 |  | 31.7 | > 250 | > 5 | 
Cc1cccc(NC(=O)COc2nc(-c3ccccc3)cc(-c3ccccc3)c2C#N)c1 | > 250 | 93.9 | > 200 |  |  | > 250 | > 2.7 | 
CSc1nc(-c2ccccc2)cc(-c2ccccc2)c1C#N | 125 | > 50 | 195 |  |  | 144 |  | 
Cc1cccc(NC(=O)CSc2nc(-c3ccccc3)ccc2C#N)c1 | 7.1 | > 10 | > 200 |  |  | 32 |  | 
N#Cc1c(-c2ccccc2)cc(-c2ccccc2)nc1SCC(=O)N1CCOCC1 | > 250 | 100 | 177 |  |  | 184 | > 2.5 | 
Cc1cccc(NC(=O)/C=C/c2nc(-c3ccccc3)cc(-c3ccccc3)c2C#N)c1 | > 250 | 70.7 | 190 |  |  | > 250 | > 3.5 | 
Cc1cccc(NC(=O)CSc2cc(-c3ccccc3)cc(-c3ccccc3)n2)c1 | 150 | 7.3 | 52.6 | 30.8 | 40.5 | > 250 | 20.5 | 
Cc1cccc(NC(=O)CSc2nccc(-c3ccccc3)c2C#N)c1 | 41.5 | > 10 | > 200 |  |  | 180 |  | 
Cc1cccc(NC(=O)CSc2nc(-c3ccccc3)cc(-c3ccccc3)c2C#N)c1 | > 250 | 9.2 | 175 | 86.6 | 35.2 | > 250 | > 27.2 | 19
CCOC(=O)C1=C[C@@H](OC(CC)CC)[C@H](NC(C)=O)[C@@H](N)C1 [OSELTAMIVIR] | > 250 | 0.015 |  |  |  | > 250 | > 16000 | 
Cc1cccc(NC(=O)CSc2nc(-c3ccc(C(F)(F)F)cc3)cc(-c3ccc(C(F)(F)F)cc3)n2)c1 | > 250 | 26.5 | > 200 | 22 | 64.5 | > 250 | > 9.4 | 
Cc1cccc(NC(=O)CCCSc2nc(-c3ccccc3)cc(-c3ccccc3)c2C#N)c1 | 41.5 | 8.2 | 140 |  | 145 | 95.6 | 5.1 | 
N#Cc1cnc(-c2ccccc2)cc1-c1ccccc1 | 105 | 45.1 | 116 |  |  | > 250 | 2.3 | 
Cc1cccc(NC(=O)CSc2nc(-c3ccccc3)cc(-c3ccccc3)n2)c1 | 10.1 | 3.5 | 165 |  | 113 | 22.3 | 2.9 | 47

Reference: ChEMBL document CHEMBL3792357, “4,6-Diphenylpyridines as Promising Novel Anti-Influenza Agents Targeting the PA-PB1 Protein-Protein Interaction: Structure-Activity Relationships Exploration with the Aid of Molecular Modeling” (J Med Chem, 2016)
